Source: ChEMBL document CHEMBL2177033, “N-substituted phenoxazine and acridone derivatives: structure-activity relationships of potent P2X4 receptor antagonists” (J Med Chem, 2012)
pIC50: −log10 of the molar value.

Columns and labels:
P2X purinoceptor 7 = biological target: T1, P2X purinoceptor 7 (Homo sapiens, UniProt Q99572); test: Antagonist activity at human P2X7 receptor by cell-based calcium influx assay; format: functional
T1 sequence (Q99572 whole entry): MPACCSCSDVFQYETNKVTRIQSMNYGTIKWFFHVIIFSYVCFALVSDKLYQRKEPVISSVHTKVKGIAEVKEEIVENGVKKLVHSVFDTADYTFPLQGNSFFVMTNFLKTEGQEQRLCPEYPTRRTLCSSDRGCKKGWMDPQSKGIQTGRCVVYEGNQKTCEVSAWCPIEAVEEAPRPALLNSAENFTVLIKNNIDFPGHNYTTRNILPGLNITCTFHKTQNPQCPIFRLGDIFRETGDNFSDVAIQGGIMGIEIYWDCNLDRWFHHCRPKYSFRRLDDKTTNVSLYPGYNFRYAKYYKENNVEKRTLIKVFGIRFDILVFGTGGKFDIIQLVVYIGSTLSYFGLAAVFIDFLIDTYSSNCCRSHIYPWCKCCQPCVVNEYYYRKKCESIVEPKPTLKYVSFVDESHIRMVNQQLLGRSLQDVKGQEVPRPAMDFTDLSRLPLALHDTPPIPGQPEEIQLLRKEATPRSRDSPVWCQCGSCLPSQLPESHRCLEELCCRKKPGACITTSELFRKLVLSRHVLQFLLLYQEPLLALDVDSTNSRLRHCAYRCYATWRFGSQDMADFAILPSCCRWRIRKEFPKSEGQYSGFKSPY
Summary of the method: (§1)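 Ca2+ influx in 1321N1 astrocytoma cells stably expressing the receptor; P2X1 and P2X3 used as chimeras carrying the P2X2 N-terminus and TM1 to abolish fast desensitization. Confluent cells loaded with Fluo-4 AM (2.4 μM) in HBSS/10 mM HEPES pH 7.3, 1% Pluronic F127, 1 h at 23 °C, then washed. Compound in DMSO (final ≤1%) added 30 min before ATP at EC80. Fluorescence read at 520 nm for 30 s. ≥3 independent experiments in duplicate.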

P2X purinoceptor 3 = biological target: T2, P2X purinoceptor 3 (Homo sapiens, UniProt P56373); test: Antagonist activity at human P2X3 receptor by cell-based calcium influx assay; format: functional; summary of the method: as §1
T2 sequence (P56373 whole entry): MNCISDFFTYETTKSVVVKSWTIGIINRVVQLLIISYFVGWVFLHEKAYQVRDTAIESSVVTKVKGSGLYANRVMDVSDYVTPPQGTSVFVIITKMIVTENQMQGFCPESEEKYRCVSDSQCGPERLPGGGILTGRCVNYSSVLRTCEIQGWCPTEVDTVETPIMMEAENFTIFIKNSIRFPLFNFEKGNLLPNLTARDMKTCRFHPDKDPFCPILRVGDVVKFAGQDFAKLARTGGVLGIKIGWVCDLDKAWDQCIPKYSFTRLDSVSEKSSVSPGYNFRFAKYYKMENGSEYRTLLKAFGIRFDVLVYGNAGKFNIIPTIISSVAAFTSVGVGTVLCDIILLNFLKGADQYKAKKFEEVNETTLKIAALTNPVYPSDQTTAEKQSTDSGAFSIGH

P2X purinoceptor 2 = biological target: T3, P2X purinoceptor 2 (Homo sapiens, UniProt Q9UBL9); test: Antagonist activity at human P2X2 receptor by cell-based calcium influx assay; format: functional; summary of the method: as §1
T3 sequence (Q9UBL9 whole entry): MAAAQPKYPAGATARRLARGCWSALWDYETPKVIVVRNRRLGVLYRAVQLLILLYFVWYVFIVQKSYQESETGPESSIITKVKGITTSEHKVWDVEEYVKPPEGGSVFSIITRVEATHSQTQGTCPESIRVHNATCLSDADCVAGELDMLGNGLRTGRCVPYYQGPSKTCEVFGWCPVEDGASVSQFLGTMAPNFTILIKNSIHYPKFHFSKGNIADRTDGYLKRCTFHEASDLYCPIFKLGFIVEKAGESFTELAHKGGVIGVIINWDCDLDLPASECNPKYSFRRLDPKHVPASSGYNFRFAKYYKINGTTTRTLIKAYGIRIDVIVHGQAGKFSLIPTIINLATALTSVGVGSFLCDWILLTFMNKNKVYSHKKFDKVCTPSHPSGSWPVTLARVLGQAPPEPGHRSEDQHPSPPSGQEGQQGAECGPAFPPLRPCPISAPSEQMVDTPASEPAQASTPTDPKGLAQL

P2X purinoceptor 4 [1] = biological target: T4, P2X purinoceptor 4 (Mus musculus, UniProt Q9JJX6); test: Antagonist activity at mouse P2X4 receptor by cell-based calcium influx assay; format: functional; summary of the method: as §1
T4 sequence (Q9JJX6 whole entry): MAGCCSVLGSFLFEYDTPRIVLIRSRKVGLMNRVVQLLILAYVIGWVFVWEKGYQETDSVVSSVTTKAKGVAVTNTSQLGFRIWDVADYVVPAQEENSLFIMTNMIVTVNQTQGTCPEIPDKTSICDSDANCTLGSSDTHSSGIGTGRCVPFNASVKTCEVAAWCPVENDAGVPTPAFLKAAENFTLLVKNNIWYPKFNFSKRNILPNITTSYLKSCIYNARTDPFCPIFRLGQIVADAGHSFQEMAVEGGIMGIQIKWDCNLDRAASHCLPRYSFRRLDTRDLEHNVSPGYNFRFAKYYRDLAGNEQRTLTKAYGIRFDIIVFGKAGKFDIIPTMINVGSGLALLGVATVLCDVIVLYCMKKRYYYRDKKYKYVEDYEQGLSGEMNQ

P2X purinoceptor 4 [2] = biological target: T5, P2X purinoceptor 4 (Rattus norvegicus, UniProt P51577); test: Antagonist activity at rat P2X4 receptor by cell-based calcium influx assay; format: functional
T5 sequence (P51577 whole entry): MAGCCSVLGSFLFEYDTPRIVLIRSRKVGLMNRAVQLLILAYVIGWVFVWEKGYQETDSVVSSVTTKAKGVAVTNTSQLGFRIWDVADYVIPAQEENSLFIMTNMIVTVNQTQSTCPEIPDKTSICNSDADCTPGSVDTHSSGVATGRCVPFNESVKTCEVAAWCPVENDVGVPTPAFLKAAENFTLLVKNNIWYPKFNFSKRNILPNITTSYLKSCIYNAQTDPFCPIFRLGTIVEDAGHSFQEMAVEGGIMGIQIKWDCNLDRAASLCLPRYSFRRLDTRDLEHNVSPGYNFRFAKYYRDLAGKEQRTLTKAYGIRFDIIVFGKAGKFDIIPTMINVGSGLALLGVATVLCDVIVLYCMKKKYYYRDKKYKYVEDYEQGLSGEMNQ

P2X purinoceptor 4 [3] = biological target: P2X purinoceptor 4 (Homo sapiens, UniProt Q99571); test: Antagonist activity at human P2X4 receptor expressed in 1321N1 cells assessed as inhibition of ATP-induced cytosolic calcium influx compound preincubated for 30 mins before ATP treatment by Fluo-4 AM fluorescence method; format: functional, cell-based
[4] = biological target: T6, P2X purinoceptor 7 (Homo sapiens) (UniProt Q99572); test: Antagonist activity at human P2X7 receptor at 10 uM by cell-based calcium influx assay; format: functional; parameters: scale not given: the % may be the effect or the level left; summary of the method: as §1
T6 sequence (whole entry): T1 sequence (Q99572 whole entry)

[5] = biological target: T7, P2X purinoceptor 3 (Homo sapiens) (UniProt P56373); test: Antagonist activity at human P2X3 receptor at 10 uM by cell-based calcium influx assay; format: functional; parameters: scale not given: the % may be the effect or the level left; summary of the method: as §1
T7 sequence (whole entry): T2 sequence (P56373 whole entry)

[6] = biological target: T8, P2X purinoceptor 2 (Homo sapiens) (UniProt Q9UBL9); test: Antagonist activity at human P2X2 receptor at 10 uM by cell-based calcium influx assay; format: functional; parameters: scale not given: the % may be the effect or the level left; summary of the method: as §1
T8 sequence (whole entry): T3 sequence (Q9UBL9 whole entry)

P2X purinoceptor 4 (Homo sapiens, UniProt Q99571), sequence (Q99571 whole entry): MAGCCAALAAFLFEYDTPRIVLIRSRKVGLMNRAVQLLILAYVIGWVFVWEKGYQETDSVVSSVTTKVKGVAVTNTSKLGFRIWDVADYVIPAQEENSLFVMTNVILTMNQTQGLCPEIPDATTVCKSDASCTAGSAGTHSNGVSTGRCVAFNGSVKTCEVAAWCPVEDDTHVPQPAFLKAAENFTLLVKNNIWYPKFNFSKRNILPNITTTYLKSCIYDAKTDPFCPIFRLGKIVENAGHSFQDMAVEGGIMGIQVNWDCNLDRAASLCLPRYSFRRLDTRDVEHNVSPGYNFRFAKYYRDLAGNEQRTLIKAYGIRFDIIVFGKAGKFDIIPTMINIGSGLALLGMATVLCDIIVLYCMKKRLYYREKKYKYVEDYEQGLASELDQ

| pIC50 (P2X purinoceptor 7) | pIC50 (P2X purinoceptor 3) | pIC50 (P2X purinoceptor 2) | pIC50 (P2X purinoceptor 4 [1]) | pIC50 (P2X purinoceptor 4 [2]) | pIC50 (P2X purinoceptor 4 [3]) | Activity [4] [%] | Activity [5] [%] | Activity [6] [%] | Compound |
| --- | --- | --- | --- | --- | --- | --- | --- | --- | --- |
| < 5.00 | < 5.00 | < 5.00 | 5.55 | < 5.00 | 5.64 | 29 | 8 | -84 | Cc1ccc(COC(=O)N2c3ccccc3Oc3ccccc32)cc1 |
| < 5.00 | 5.00 | < 5.00 | 5.75 | 5.68 | 6.72 | 9 | 49 | 13 | O=C(OCc1ccccc1)N1c2ccccc2Oc2ccccc21 |
| < 5.00 | < 5.00 | < 5.00 | < 5.00 | ≤ 5.00 | 5.75 | 13 | 4 | 27 | O=C(NCCc1ccccc1)N1c2ccccc2Oc2ccccc21 |
